Target: not listed separately
Assay: Binding affinity to HCV NS3 protease by spectrophotometry
Design: species or system Hepacivirus hominis
Conditions: not given
Procedure, shortened: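 Continuous assay with NS4A-tethered single-chain NS3 serine protease, read out chromogenically. Affinity reported as Ki*.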

Ki [nM] | Compound
21 | C=CCNC(=O)C(=O)[C@@H]1CCCCCCCOC[C@H](NC(=O)N[C@H](CN2CCC(C)(C)CC2=O)C(C)(C)C)C(=O)N2C[C@H]3[C@@H]([C@H]2C(=O)N1)C3(C)C
6 | C=CCNC(=O)C(=O)[C@@H]1CCCCCCCO[C@@H](C)[C@H](NC(=O)N[C@H](CN2C(=O)CN(C)CC2=O)C(C)(C)C)C(=O)N2C[C@H]3[C@@H]([C@H]2C(=O)N1)C3(C)C
36 | C=CCNC(=O)C(=O)[C@@H]1CCCCCCCCC[C@H](NC(=O)OC(C)(C)C)C(=O)N2C[C@H]3[C@@H]([C@H]2C(=O)N1)C3(C)C
670 | CC(C)(C)OC(=O)N[C@H]1CS(=O)(=O)CCCCCCC[C@@H](C(=O)C(=O)NC2CC2)NC(=O)[C@@H]2[C@@H]3[C@H](CN2C1=O)C3(C)C
3 | C=CCNC(=O)C(=O)[C@@H]1CCCCCCCO[C@@H](C)[C@H](NC(=O)N[C@H](CN2C(=O)C3CCC(C3)C2=O)C(C)(C)C)C(=O)N2C[C@H]3[C@@H]([C@H]2C(=O)N1)C3(C)C
160 | C=CCNC(=O)C(=O)[C@@H]1CCCCCCCOC[C@H](NC(=O)N[C@H](C(=O)C2CC2)C2CCCCC2)C(=O)N2C[C@H]3[C@@H]([C@H]2C(=O)N1)C3(C)C

Further lines, the compound ahead of its results:

Compound | Ki [nM]
C=CCNC(=O)C(=O)[C@@H]1CCCCCCCOC[C@H](NC(=O)N[C@H](CN(C)S(=O)(=O)CC)C(C)(C)C)C(=O)N2C[C@H]3[C@@H]([C@H]2C(=O)N1)C3(C)C | 18
C=CCNC(=O)C(=O)[C@@H]1CCCCCCCO[C@@H](C)[C@H](NC(=O)N[C@H](CN2C(=O)CC(C)(C)CC2=O)C(C)(C)C)C(=O)N2C[C@H]3[C@@H]([C@H]2C(=O)N1)C3(C)C | 7
C=CCNC(=O)C(=O)[C@@H]1CCCCCCC(=O)CC[C@H](NC(=O)OC(C)(C)C)C(=O)N2C[C@H]3[C@@H]([C@H]2C(=O)N1)C3(C)C | 320
C=CCNC(=O)C(=O)[C@@H]1CCCCCCCOC[C@H](NC(=O)N[C@H](CN(C)S(=O)(=O)c2cccs2)C(C)(C)C)C(=O)N2C[C@H]3[C@@H]([C@H]2C(=O)N1)C3(C)C | 14
C=CCNC(=O)C(=O)[C@@H]1CCCCCCCO[C@@H](C)[C@H](NC(=O)N[C@H](CN2CCC(C)(C)CC2=O)C(C)(C)C)C(=O)N2C[C@H]3[C@@H]([C@H]2C(=O)N1)C3(C)C | 8
C=CCNC(=O)C(=O)[C@@H]1CCCCCCCOC[C@H](NC(=O)N[C@H](CN2C(=O)C3CCC(C3)C2=O)C(C)(C)C)C(=O)N2C[C@H]3[C@@H]([C@H]2C(=O)N1)C3(C)C | 3
C=CCNC(=O)C(=O)[C@@H]1CCCCCCCOC[C@H](NC(=O)OC(C)(C)C)C(=O)N2C[C@H]3[C@@H]([C@H]2C(=O)N1)C3(C)C | 150
C=CCNC(=O)C(=O)[C@@H]1CCCCNC(=O)OCCC[C@H](NC(=O)OC(C)(C)C)C(=O)N2C[C@H]3[C@@H]([C@H]2C(=O)N1)C3(C)C | 660
C=CCNC(=O)C(=O)[C@@H]1CCCCCCCOC[C@H](NC=O)C(=O)N2C[C@H]3[C@@H]([C@H]2C(=O)N1)C3(C)C | 400
C=CCNC(=O)C(=O)[C@@H]1CCCCCCCOC[C@H](NC(=O)N[C@H](CN2C(=O)CC(C)(C)CC2=O)C(C)(C)C)C(=O)N2C[C@H]3[C@@H]([C@H]2C(=O)N1)C3(C)C | 7
C=CCNC(=O)C(=O)[C@@H]1CCCCCCCOC[C@H](NC(=O)N[C@H](CN2C(=O)CN(C)CC2=O)C(C)(C)C)C(=O)N2C[C@H]3[C@@H]([C@H]2C(=O)N1)C3(C)C | 15
CC(C)(C)NC(=O)N[C@H](C(=O)N1C[C@H]2[C@@H]([C@H]1C(=O)NC(CC1CCC1)C(=O)C(N)=O)C2(C)C)C(C)(C)C (some centres undefined) [BOCEPREVIR] | 14
C=CCNC(=O)C(=O)[C@@H]1CCCCCCCOC[C@H](NC(=O)N[C@H](CN2CCCCC2=O)C(C)(C)C)C(=O)N2C[C@H]3[C@@H]([C@H]2C(=O)N1)C3(C)C | 21
CC(C)(C)OC(=O)N[C@@H]1C(=O)N2C[C@H]3[C@@H]([C@H]2C(=O)N[C@H](C(=O)C(N)=O)CCCCCCCCCC1(C)C)C3(C)C | 250

Test system: Hepatitis C virus
Assay: Antiviral activity against HCV RNA replication in human hepatoma cells by replicon assay
Type: functional, organism-based, Hepacivirus hominis
Conditions: not given

Compound | EC90 [nM]
C=CCNC(=O)C(=O)[C@@H]1CCCCCCCO[C@@H](C)[C@H](NC(=O)N[C@H](CN2C(=O)CC(C)(C)CC2=O)C(C)(C)C)C(=O)N2C[C@H]3[C@@H]([C@H]2C(=O)N1)C3(C)C | 40

Same assay, conditions: read-out: EC90

EC90 [nM] | Compound
100 | C=CCNC(=O)C(=O)[C@@H]1CCCCCCCOC[C@H](NC(=O)N[C@H](CN2CCC(C)(C)CC2=O)C(C)(C)C)C(=O)N2C[C@H]3[C@@H]([C@H]2C(=O)N1)C3(C)C
60 | C=CCNC(=O)C(=O)[C@@H]1CCCCCCCO[C@@H](C)[C@H](NC(=O)N[C@H](CN2C(=O)CN(C)CC2=O)C(C)(C)C)C(=O)N2C[C@H]3[C@@H]([C@H]2C(=O)N1)C3(C)C
30 | C=CCNC(=O)C(=O)[C@@H]1CCCCCCCO[C@@H](C)[C@H](NC(=O)N[C@H](CN2C(=O)C3CCC(C3)C2=O)C(C)(C)C)C(=O)N2C[C@H]3[C@@H]([C@H]2C(=O)N1)C3(C)C

The remaining lines, values behind:

Compound | EC90 [nM]
C=CCNC(=O)C(=O)[C@@H]1CCCCCCCOC[C@H](NC(=O)N[C@H](CN(C)S(=O)(=O)c2cccs2)C(C)(C)C)C(=O)N2C[C@H]3[C@@H]([C@H]2C(=O)N1)C3(C)C | 150
C=CCNC(=O)C(=O)[C@@H]1CCCCCCCO[C@@H](C)[C@H](NC(=O)N[C@H](CN2CCC(C)(C)CC2=O)C(C)(C)C)C(=O)N2C[C@H]3[C@@H]([C@H]2C(=O)N1)C3(C)C | 60
C=CCNC(=O)C(=O)[C@@H]1CCCCCCCOC[C@H](NC(=O)N[C@H](CN2C(=O)C3CCC(C3)C2=O)C(C)(C)C)C(=O)N2C[C@H]3[C@@H]([C@H]2C(=O)N1)C3(C)C | 30
C=CCNC(=O)C(=O)[C@@H]1CCCCCCCOC[C@H](NC(=O)N[C@H](CN2C(=O)CC(C)(C)CC2=O)C(C)(C)C)C(=O)N2C[C@H]3[C@@H]([C@H]2C(=O)N1)C3(C)C | 50
C=CCNC(=O)C(=O)[C@@H]1CCCCCCCOC[C@H](NC(=O)N[C@H](CN2C(=O)CN(C)CC2=O)C(C)(C)C)C(=O)N2C[C@H]3[C@@H]([C@H]2C(=O)N1)C3(C)C | 80
CC(C)(C)NC(=O)N[C@H](C(=O)N1C[C@H]2[C@@H]([C@H]1C(=O)NC(CC1CCC1)C(=O)C(N)=O)C2(C)C)C(C)(C)C (some centres undefined) [BOCEPREVIR] | 350
C=CCNC(=O)C(=O)[C@@H]1CCCCCCCOC[C@H](NC(=O)N[C@H](CN2CCCCC2=O)C(C)(C)C)C(=O)N2C[C@H]3[C@@H]([C@H]2C(=O)N1)C3(C)C | 160

Test system: not listed separately
Assay: Selectivity for HCV NS3 protease over human neutrophil elastase
Conditions: not given

Ratio | Compound
140 | C=CCNC(=O)C(=O)[C@@H]1CCCCCCCOC[C@H](NC(=O)N[C@H](CN2CCC(C)(C)CC2=O)C(C)(C)C)C(=O)N2C[C@H]3[C@@H]([C@H]2C(=O)N1)C3(C)C
1100 | C=CCNC(=O)C(=O)[C@@H]1CCCCCCCO[C@@H](C)[C@H](NC(=O)N[C@H](CN2C(=O)CN(C)CC2=O)C(C)(C)C)C(=O)N2C[C@H]3[C@@H]([C@H]2C(=O)N1)C3(C)C
2800 | C=CCNC(=O)C(=O)[C@@H]1CCCCCCCO[C@@H](C)[C@H](NC(=O)N[C@H](CN2C(=O)C3CCC(C3)C2=O)C(C)(C)C)C(=O)N2C[C@H]3[C@@H]([C@H]2C(=O)N1)C3(C)C
9 | C=CCNC(=O)C(=O)[C@@H]1CCCCCCCOC[C@H](NC(=O)N[C@H](C(=O)C2CC2)C2CCCCC2)C(=O)N2C[C@H]3[C@@H]([C@H]2C(=O)N1)C3(C)C

Continued, compound first:

Compound | Ratio
C=CCNC(=O)C(=O)[C@@H]1CCCCCCCOC[C@H](NC(=O)N[C@H](CN(C)S(=O)(=O)CC)C(C)(C)C)C(=O)N2C[C@H]3[C@@H]([C@H]2C(=O)N1)C3(C)C | 350
C=CCNC(=O)C(=O)[C@@H]1CCCCCCCO[C@@H](C)[C@H](NC(=O)N[C@H](CN2C(=O)CC(C)(C)CC2=O)C(C)(C)C)C(=O)N2C[C@H]3[C@@H]([C@H]2C(=O)N1)C3(C)C | 1400
C=CCNC(=O)C(=O)[C@@H]1CCCCCCCOC[C@H](NC(=O)N[C@H](CN(C)S(=O)(=O)c2cccs2)C(C)(C)C)C(=O)N2C[C@H]3[C@@H]([C@H]2C(=O)N1)C3(C)C | 100
C=CCNC(=O)C(=O)[C@@H]1CCCCCCCO[C@@H](C)[C@H](NC(=O)N[C@H](CN2CCC(C)(C)CC2=O)C(C)(C)C)C(=O)N2C[C@H]3[C@@H]([C@H]2C(=O)N1)C3(C)C | 1300
C=CCNC(=O)C(=O)[C@@H]1CCCCCCCOC[C@H](NC(=O)N[C@H](CN2C(=O)C3CCC(C3)C2=O)C(C)(C)C)C(=O)N2C[C@H]3[C@@H]([C@H]2C(=O)N1)C3(C)C | 1500
C=CCNC(=O)C(=O)[C@@H]1CCCCCCCOC[C@H](NC(=O)N[C@H](CN2C(=O)CC(C)(C)CC2=O)C(C)(C)C)C(=O)N2C[C@H]3[C@@H]([C@H]2C(=O)N1)C3(C)C | 300
C=CCNC(=O)C(=O)[C@@H]1CCCCCCCOC[C@H](NC(=O)N[C@H](CN2C(=O)CN(C)CC2=O)C(C)(C)C)C(=O)N2C[C@H]3[C@@H]([C@H]2C(=O)N1)C3(C)C | 300
CC(C)(C)NC(=O)N[C@H](C(=O)N1C[C@H]2[C@@H]([C@H]1C(=O)NC(CC1CCC1)C(=O)C(N)=O)C2(C)C)C(C)(C)C (some centres undefined) [BOCEPREVIR] | 2200
C=CCNC(=O)C(=O)[C@@H]1CCCCCCCOC[C@H](NC(=O)N[C@H](CN2CCCCC2=O)C(C)(C)C)C(=O)N2C[C@H]3[C@@H]([C@H]2C(=O)N1)C3(C)C | 160

Source: ChEMBL document CHEMBL1143391, “Design, synthesis, and evaluation of oxygen-containing macrocyclic peptidomimetics as inhibitors of HCV NS3 protease” (J Med Chem, 2009)
